The text below walks through data of ChEMBL document CHEMBL4130543, “Bacilotetrins A and B, Anti-Staphylococcal Cyclic-Lipotetrapeptides from a Marine-Derived Bacillus subtilis” (J Nat Prod, 2017).

In data set [1] the test system is Staphylococcus aureus. The data set can be described thus: Antibacterial activity against […] after 24 hrs by MTT dye based broth microdilution method. In kind it is functional. To be noted: ATCC 25923, 24 h. Background: Formazan colour is commonly taken as a measure of viable cells.
Data set [2] deals with Staphylococcus aureus. The data set can be described thus: Antibacterial activity against methicillin-resistant Staphylococcus aureus isolate EMRSA-15 after 24 hrs by MTT dye based broth microdilution method. The format is functional.
Data set [3] relates to Staphylococcus aureus. The data set can be described thus: Antibacterial activity against methicillin-resistant Staphylococcus aureus RN4220 after 24 hrs by MTT dye based broth microdilution method. In kind it is functional.
The subject of data set [4] is Staphylococcus aureus. In words: Antibacterial activity against methicillin-resistant Staphylococcus aureus SA1199B after 24 hrs by MTT dye based broth microdilution method. The format is functional.
The test system of data set [5] is Staphylococcus aureus. The data set can be described thus: Antibacterial activity against methicillin-resistant Staphylococcus aureus isolate XU2120 after 24 hrs by MTT dye based broth microdilution method. In kind it is functional. To be noted: isolate XU2120, 24 h.
The subject of the next data set is Prostatic carcinoma cell. In words: Cytotoxicity against human prostate cancer cells at 3 to 30 ug/ml after 48 hrs by SRB assay. In kind it is cell-based. The procedure, abridged:
(§1)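 Cells plated in 96-well format with test samples at 30, 10 and 3 μg/mL for 48 h. Adherent cells fixed in 50% (wt/vol) trichloroacetic acid, stained 60 min with 0.4% sulforhodamine B in 1% acetic acid, bound dye dissolved in 10 mM Tris base, absorbance read at 510 nm.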

Data set [6] is described as follows: Cytotoxicity against human hepatic cancer cells at 3 to 30 ug/ml after 48 hrs by SRB assay. In kind it is cell-based. The procedure, abridged:
as §1
Background: Sulforhodamine B stains cellular protein and so reports cell mass.

As usually defined, the MIC is the least concentration at which growth counts as inhibited.

In brackets after ≈: the same amount, converted by molar mass. Activity calls are given as the source filed them. The calls are words filed in the database; no cut-off is given here.

Regarding `CCC(C)CC(C)CCCCC[C@@H]1CC(=O)N[C@@H](CC(C)C)C(=O)N[C@@H](CC(C)C)C(=O)N[C@@H](CC(C)C)C(=O)N[C@@H](CCC(=O)O)C(=O)O1` (some centres undefined), the MIC was determined as 16 mg/L (≈ 22.6 µM) with Staphylococcus aureus [1], 32 mg/L (≈ 45.1 µM) against Staphylococcus aureus [4] and 16 mg/L (≈ 22.6 µM) with Staphylococcus aureus [5]. Moreover, the MIC result in the data set with Staphylococcus aureus [2] and with Staphylococcus aureus [3] was “inactive” each time. Besides, the Activity result (in the data set with Prostatic carcinoma cell; in data set [6]) was “Non-Toxic” each time.

Take `CCn1cc(C(=O)O)c(=O)c2cc(F)c(N3CCNCC3)cc21` [NORFLOXACIN]: the MIC in the data set with Staphylococcus aureus [1] is 16 mg/L (≈ 50.1 µM); with Staphylococcus aureus [2] (isolate EMRSA-15, 24 h), 4 mg/L (≈ 12.5 µM); in the data set with Staphylococcus aureus [3] (RN4220, 24 h), 2 mg/L (≈ 6.26 µM); with Staphylococcus aureus [4], 64 mg/L (≈ 200 µM); in the data set with Staphylococcus aureus [5], 16 mg/L (≈ 50.1 µM).

Take `CCC(C)CCCCCCC[C@@H]1CC(=O)N[C@@H](CC(C)C)C(=O)N[C@@H](CC(C)C)C(=O)N[C@@H](CC(C)C)C(=O)N[C@@H](CCC(=O)O)C(=O)O1` (some centres undefined): the MIC in the data set on Staphylococcus aureus [1] amounted to 8 mg/L (≈ 11.5 µM); in the data set on Staphylococcus aureus [3] (RN4220, 24 h) it was 32 mg/L (≈ 46 µM); with Staphylococcus aureus [4], 8 mg/L (≈ 11.5 µM); with Staphylococcus aureus [5], 16 mg/L (≈ 23 µM). The MIC result with Staphylococcus aureus [2] was “inactive”. The Activity entry (in the data set on Prostatic carcinoma cell; in data set [6]) was “Non-Toxic” each time.
